Laboratory results as given in ChEMBL document CHEMBL4715713, “Novel anticancer oridonin derivatives possessing a diazen-1-ium-1,2-diolate nitric oxide donor moiety: Design, synthesis, biological evaluation and nitric oxide release studies” (Bioorg Med Chem Lett, 2016).
pIC50: −log10 of the molar value. Where a name gives a salt, the structure may show the parent alone.

How the values were obtained:
[1] = Prodrug release in human Bel-7402 cells assessed as NO release by measuring increase in nitrite/nitrate production at 50 uM measured upto 24 hrs by Griess reagent based assay; format: ADME, cell-based; conditions: bel-7402, 24 h
In short: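 Bel-7402 cells were seeded at 15,000/mL and treated in triplicate with each compound at 50 µM for varying times. Nitrate/nitrite in the cell lysates was determined by the Griess assay. Values are the mean of three independent experiments.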

Bel-7402 [2] = assay: Antiproliferative activity against human Bel-7402 cells assessed as reduction in cell viability incubated for 72 hrs by MTT assay; format: functional, cell-based; conditions: Bel-7402, 72 h
In short: (§1)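 Cells were exposed to a range of test concentrations for 72 h and viability was read by MTT. IC50 values were taken from the concentration-response data, and means ± SD are from n = 3.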

Bel-7402 [3] = assay: Antiproliferative activity against human Bel-7402 cells assessed as reduction in cell viability at 10 uM incubated for 72 hrs by MTT assay relative to control; format: functional
Bel-7402 [4] = assay: Antiproliferative activity against human Bel-7402 cells assessed as reduction in cell viability at 1 uM incubated for 72 hrs by MTT assay relative to control; format: functional
Bel-7402 [5] = assay: Antiproliferative activity against human Bel-7402 cells assessed as reduction in cell viability incubated for 72 hrs in presence of O2-Chloromethyl-1-( morpholin -1-yl)diazen-1-ium-1,2-diolate by MTT assay; format: functional, cell-based; conditions: Bel-7402, 72 h
HeLa = assay: Antiproliferative activity against human HeLa cells assessed as reduction in cell viability incubated for 72 hrs by MTT assay; format: functional, cell-based; in short: as §1
Bel-7402 [6] = assay: Induction of cell cycle arrest in human Bel-7402 cells assessed as accumulation in G1 phase at 0.625 uM incubated for 36 hrs by PI staining based flow cytometry analysis (reference value: 74.01 %); format: functional
Bel-7402 [7] = assay: Induction of cell cycle arrest in human Bel-7402 cells assessed as accumulation in G2 phase at 1.25 uM incubated for 36 hrs by PI staining based flow cytometry analysis (reference value: 6.31 %); format: functional
Bel-7402 [8] = assay: Induction of cell cycle arrest in human Bel-7402 cells assessed as accumulation in G1 phase at 1.25 uM incubated for 36 hrs by PI staining based flow cytometry analysis (reference value: 74.01 %); format: functional
HepG2 = assay: Antiproliferative activity against human HepG2 cells assessed as reduction in cell viability incubated for 72 hrs by MTT assay; format: functional, cell-based; conditions: HepG2, 72 h; in short: as §1
Bel-7402 [9] = assay: Induction of cell cycle arrest in human Bel-7402 cells assessed as accumulation in S phase at 1.25 uM incubated for 36 hrs by PI staining based flow cytometry analysis (reference value: 19.68 %); format: functional
Bel-7402 [10] = assay: Induction of cell cycle arrest in human Bel-7402 cells assessed as accumulation in S phase at 0.625 uM incubated for 36 hrs by PI staining based flow cytometry analysis (reference value: 19.68 %); format: functional
A549 = assay: Antiproliferative activity against human A549 cells assessed as reduction in cell viability incubated for 72 hrs by MTT assay; format: functional, cell-based; conditions: A549, 72 h; in short: as §1
K562 = assay: Antiproliferative activity against human K562 cells assessed as reduction in cell viability incubated for 72 hrs by MTT assay; format: functional, cell-based; conditions: K562, 72 h; in short: as §1
Bel-7402 [11] = assay: Induction of apoptosis in human Bel-7402 cells assessed as apoptotic cells at 2.5 uM incubated for 36 hrs by Annexin V-FITC and PI staining based flow cytometry analysis (reference value: 6.20%); format: functional
Bel-7402 [12] = assay: Induction of cell cycle arrest in human Bel-7402 cells assessed as increase in accumulation in S phase incubated for 36 hrs by PI staining based flow cytometry analysis; format: functional; conditions: dose 0.625-2.5 µM
Bel-7402 [13] = assay: Induction of cell cycle arrest in human Bel-7402 cells assessed as accumulation in S phase at 2.5 uM incubated for 36 hrs by PI staining based flow cytometry analysis (reference value: 19.68 %); format: functional
Bel-7402 [14] = assay: Induction of cell cycle arrest in human Bel-7402 cells assessed as accumulation in G2 phase at 0.625 uM incubated for 36 hrs by PI staining based flow cytometry analysis (reference value: 6.31 %); format: functional
Bel-7402 [15] = assay: Induction of cell cycle arrest in human Bel-7402 cells assessed as accumulation in G1 phase at 2.5 uM incubated for 36 hrs by PI staining based flow cytometry analysis (reference value: 74.01 %); format: functional
Bel-7402 [16] = assay: Induction of cell cycle arrest in human Bel-7402 cells assessed as accumulation in G2 phase at 2.5 uM incubated for 36 hrs by PI staining based flow cytometry analysis (reference value: 6.31 %); format: functional

SMILES | Drug metabolism [1] | pIC50 (Bel-7402 [2]) | inhibition at 10 µM (Bel-7402 [3]) [%] | inhibition at 1 µM (Bel-7402 [4]) [%] | also measured
C=C1C(=O)[C@]23[C@H](OC(=O)CCC(=O)OCO/N=[N+](\[O-])N4CCOCC4)[C@H]1CC[C@H]2[C@@]12CO[C@@]3(O)[C@@H](O)[C@@H]1C(C)(C)CC[C@@H]2O | Metabolite_Detected | 5.56 | 93.3 | 88.5 | –
C=C1C(=O)[C@]23[C@H](OC(=O)CCCC(=O)OCO/N=[N+](\[O-])N4CCOCC4)[C@H]1CC[C@H]2[C@@]12CO[C@@]3(O)[C@@H](O)[C@@H]1C(C)(C)CC[C@@H]2O | – | 5.60 | 92.7 | 83.8 | –
C=C1C(=O)[C@]23[C@H](OC(=O)CCC(=O)OCO/N=[N+](\[O-])N4CCCC4)[C@H]1CC[C@H]2[C@@]12CO[C@@]3(O)[C@@H](O)[C@@H]1C(C)(C)CC[C@@H]2O | Metabolite_Detected | 4.88 | 93.2 | 15.9 | –
C=C1C(=O)[C@]23[C@H](OC(=O)CCC(=O)OCO/N=[N+](\[O-])N4CCCC4)[C@H]1CC[C@H]2[C@@]12CO[C@@]3(O)[C@@H](O)[C@@H]1C(C)(C)CCC2=O | – | 4.84 | 93.6 | 24.2 | –
C=C1C(=O)[C@]23[C@H](OC(=O)CCC(=O)O)[C@H]1CC[C@H]2[C@@]12CO[C@@]3(O)[C@@H](O)[C@@H]1C(C)(C)CCC2=O | – | 5.04 | – | – | pIC50 (Bel-7402 [5]): 5.28
[O-]/[N+](=N\OCCl)N1CCOCC1 | – | 4.61 | – | – | –
C=C1C(=O)[C@]23[C@H](OC(=O)CCCC(=O)OCO/N=[N+](\[O-])N4CCCC4)[C@H]1CC[C@H]2[C@@]12CO[C@@]3(O)[C@@H](O)[C@@H]1C(C)(C)CC[C@@H]2O | – | 4.96 | 93.4 | 26.1 | –
C=C1C(=O)[C@]23[C@H](OC(=O)CCC(=O)OCO/N=[N+](\[O-])N4CCOCC4)[C@H]1CC[C@H]2[C@@]12CO[C@@]3(O)[C@@H](O)[C@@H]1C(C)(C)CCC2=O | – | 5.49 | 93.1 | 71.3 | –
COc1cccc2c1C(=O)c1c(O)c3c(c(O)c1C2=O)C[C@@](O)(C(=O)CO)C[C@@H]3O[C@H]1C[C@H](N)[C@H](O)[C@H](C)O1 [DOXORUBICIN HYDROCHLORIDE] | – | 6.08 | – | – | –
C=C1C(=O)[C@]23[C@H](OC(=O)CCCC(=O)OCO/N=[N+](\[O-])N4CCCC4)[C@H]1CC[C@H]2[C@@]12CO[C@@]3(O)[C@@H](O)[C@@H]1C(C)(C)CCC2=O | Metabolite_Detected | 4.77 | 93.9 | 13.5 | –
C=C1C(=O)[C@]23[C@H](O)[C@H]1CC[C@H]2[C@@]12CO[C@]3(O)[C@@H](O)[C@@H]1C(C)(C)CC[C@@H]2O [ORIDONIN] | – | 5.15 | 93.6 | 29.9 | –
C=C1C(=O)[C@]23[C@H](OC(=O)CCCC(=O)OCO/N=[N+](\[O-])N4CCOCC4)[C@H]1CC[C@H]2[C@@]12CO[C@@]3(O)[C@@H](O)[C@@H]1C(C)(C)CCC2=O | Metabolite_Detected | 5.74 | 93.9 | 87.8 | pIC50 (HeLa): 5.61; Activity (Bel-7402 [6]): 68.47%; Activity (Bel-7402 [7]): 3.66%; Activity (Bel-7402 [8]): 66.35%; pIC50 (HepG2): 5.59; Activity (Bel-7402 [9]): 29.99%; Activity (Bel-7402 [10]): 26.42%; pIC50 (A549): 5.95; pIC50 (K562): 5.07; Activity (Bel-7402 [11]): 51.91%; Activity (Bel-7402 [12]): Dose-dependent effect; Activity (Bel-7402 [13]): 36.22%; Activity (Bel-7402 [14]): 5.1%; Activity (Bel-7402 [15]): 58.98%; Activity (Bel-7402 [16]): 4.8%
C=C1C(=O)[C@]23[C@H](OC(=O)CCC(=O)OCO/N=[N+](\[O-])N4CCOCC4)[C@H]1CC[C@H]2[C@@]12CO[C@@]3(O)[C@@H](O)[C@@H]1C(C)(C)CC[C@@H]2OC(C)=O | – | 5.52 | 94.5 | 85.8 | –
